Screening results (PubChem BioAssay)
A selection: hits, their analogues and other compounds. The true share with any hit is near 3%.
SENP8 block-1: SENP8 protease inhibition | purified SENP8, Z-RLRGG-aminoluciferin cleavage, luminescence | inhibition, % at 10 µM | 1.2% of 330,000 active | AID 2540; in the data active = inhibition above about 50%
Target sequence (Q96LD8 whole entry, looked up): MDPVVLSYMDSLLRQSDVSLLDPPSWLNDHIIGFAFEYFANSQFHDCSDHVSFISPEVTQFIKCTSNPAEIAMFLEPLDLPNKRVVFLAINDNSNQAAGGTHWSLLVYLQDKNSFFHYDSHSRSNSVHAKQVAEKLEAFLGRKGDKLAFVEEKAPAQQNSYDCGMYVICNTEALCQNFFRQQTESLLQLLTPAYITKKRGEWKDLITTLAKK
UBC13 polyUb: blocks human UBC13 polyubiquitin chain formation | P61088 | TR-FRET | inhibition, % at 20 µM | 0.47% of 330,000 active | AID 485273; in the data active = inhibition above about 45%, passing the limit was not always enough
SENP7 block: SENP7 protease inhibition; Q9BQF6; recombinant SENP7, Z-RLRGG-aminoluciferin luminescence, 40 min; inhibition, % at 5 µM; 1.5% of 330,000 active;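 active = inhibition above about 50% at the single test dose, limit read from the data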
Target sequence (Q9BQF6 706-1050 limits assumed): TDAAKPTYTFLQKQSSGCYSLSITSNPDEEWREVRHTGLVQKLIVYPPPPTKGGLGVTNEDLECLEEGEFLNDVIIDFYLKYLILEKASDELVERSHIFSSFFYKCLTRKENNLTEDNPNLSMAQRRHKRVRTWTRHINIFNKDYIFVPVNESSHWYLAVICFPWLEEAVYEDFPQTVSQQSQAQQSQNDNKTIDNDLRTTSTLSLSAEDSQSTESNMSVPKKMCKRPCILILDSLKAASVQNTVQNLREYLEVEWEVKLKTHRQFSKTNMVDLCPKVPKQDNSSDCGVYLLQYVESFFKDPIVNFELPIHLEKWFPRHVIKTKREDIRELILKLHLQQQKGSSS
SENP6 block: SENP6 protease inhibition. Recombinant SENP6 catalytic domain, aminoluciferin luminescence. inhibition, % at 10 µM. 1.8% of 330,000 active. AID 2599;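 active = inhibition above about 50% at the single tested dose, limit read from the data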
SENP8 block-2: SENP8 (human) protease inhibition; Q96LD8; recombinant SENP8, Nedd8 substrate fluorescence; inhibition, % at 20 µM; 0.64% of 360,000 active; AID 602440; in the data active = inhibition mostly above about 40%, no sharp cut-off; inactive = mostly below about 27%
Apaf-1 inh: inhibitors of human Apaf-1 apoptosome. AID 489030. reconstituted apoptosome caspase-3 activity, DEVD-Rh110 fluorescence. O14727. 0.71% of 330,000 active. inhibition, % at 20 µM; active = inhibition of at least 40% at 20 µM
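Assay system – apoptosome proteins · Medium – Hepes buffer, pH 7.5 · Also added – cytochrome c with DEVD-Rh110 · Timing – 30 min compound preincubation, 50 min activation, room temperature · Detection – Rh110 fluorescence, excitation 480 nm, emission 540 nm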
SENP8 confirm: human SENP8 inhibition, confirmed; shares compounds with SENP7 block; Recombinant SENP8, Z-RLRGG-aminoluciferin luminescence, 60 min; inhibition, % at 12.5 µM; 40% of 6,200 active; AID 488912;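 active = mean inhibition across replicates above about 50%, limit read from the data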
SENP6 conf: human SENP6 inhibition, confirmed; shares compounds with SENP7 block; recombinant SENP6, Z-RLRGG-aminoluciferin luminescence; inhibition, % at 12.5 µM; 58% of 6,200 active
SENP7 confirm: human SENP7 inhibition, confirmed. recombinant SENP7, Z-RLRGG-aminoluciferin luminescence, 40 min. shares compounds with SENP7 block. 69% of 6,200 active. AID 488917. inhibition, % at 12.5 µM
Casp3 select: caspase-3 inhibition (SENP selectivity assay). shares compounds with SENP7 block. purified caspase-3, Z-DEVD-aminoluciferin luminescence, 60 min. inhibition, % at 12.5 µM. 60% of 6,200 active;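 active = mean inhibition above about 50%, limit read from the data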
SENP luc ctr: counter-screen for SENP inhibitors: luminescence interference; shares compounds with SENP7 block; Pre-incubated SENP8/Z-RLRGG-aminoluciferin, luciferase luminescence interference; inhibition, % at 12.5 µM; 39% of 6,200 active; AID 488919;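 active = mean inhibition above about 50% when retested at one dose, limit read from the data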
A number is an active result; – = inactive; · = no result given.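 Rule for the calls, unless noted: active = mean inhibition above about 50% in the one-dose retest (limit read from the data); inactive = the rest.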

SMILES	SENP8 block-1	UBC13 polyUb	SENP7 block	SENP6 block	SENP8 block-2	Apaf-1 inh	SENP8 confirm	SENP6 conf	SENP7 confirm	Casp3 select	SENP luc ctr
Cc1ccc(NC(=O)C(=O)NNC(=O)c2cccs2)cc1	55	–	–	57	–	–	–	–	79	83	–
CC(C)C[C@@H]1COc2cc(N3CCC[C@H]3CO)ccc2S(=O)(=O)N1	·	·	·	·	–	·	·	·	·	·	·
O=C(Nc1cccc(F)c1)Nc1ccc2c(c1)CCC2	–	–	72	63	–	–	–	–	78	–	–
COc1ccccc1OCCCCNC(C)(C)C	–	–	–	–	–	–	·	·	·	·	·
O=C(ONc1ccc(N=NC(=O)c2ccccc2O)cc1)c1ccccc1	85	–	56	91	–	–	–	–	–	85	–
Cc1ccccc1NC(=O)c1cccc(S(=O)(=O)Oc2ccc([N+](=O)[O-])cc2)c1	–	–	97	–	–	–	–	–	–	–	–
CCc1cccc(NC(=O)c2cnn(-c3ccccc3)c2C)c1	83	–	85	90	–	–	–	87	98	81	81
Fc1ccccc1COc1ccc(-c2nnn(Cc3ccccc3F)n2)cc1	–	–	–	–	–	–	·	·	·	·	·
COc1ccccc1-c1nc(-c2ccc(Br)o2)no1	78.0	–	77.8	83.0	–	–	–	59.3	55.2	–	64.8
CCN(C[C@H]1N[C@@](C)(C(=O)OC)[C@H]2C(=O)N(C)C(=O)[C@@H]12)S(=O)(=O)c1ccc(C)cc1	–	–	–	–	–	–	·	·	·	·	·
CC(C)(C)c1ccc(C(=O)Oc2ccccc2CCC(=O)O)cc1	–	–	–	–	–	–	·	·	·	·	·
N/C(=N\OC(=O)c1ccco1)c1ccc(Br)cc1	74	–	76	93	–	–	84	83	97	75	73
CCOC(=O)c1c(C)[nH]c(C)c1S(=O)(=O)NC(C)Cc1ccco1 (centres undefined)	–	–	–	–	–	–	·	·	·	·	·
CCc1ccc(C(=O)c2cc3ccc(O)cc3oc2=O)cc1	–	–	–	60	–	–	66	62	84	71	66
COc1ccccc1NC(=O)COc1ccccc1C(=O)c1cnn(-c2ccccc2)c1	–	–	–	–	–	–	·	·	·	·	·
CCOc1ccc(N=NC2C(=O)N(C(N)=S)N=C2C)cc1 (centres undefined)	93.2	–	87.8	97.0	–	–	70.7	96.6	101.7	97.1	90.0
CCc1ccc2oc(-c3ccc(OC)cc3)cc(=Nc3c(C)n(C)n(-c4ccccc4)c3=O)c2c1	84	–	99	97	–	–	–	–	–	–	–
COc1ccc(-c2nc(-c3ccncc3)no2)cc1OC	–	–	–	–	–	–	·	·	·	·	·
CN(C(=O)c1ccc(NC(=O)Cc2ccccc2)cc1)c1ccccc1	–	–	61	54	–	–	–	–	74	65	59
COC(=O)c1ccc(/C=C/c2ccc3cccc(OC(C)=O)c3n2)cc1	87	–	91	95	–	–	79	90	98	86	–
c1ccc(Nc2nnc(-c3cccc4ccccc34)o2)cc1	–	–	65	–	–	–	–	–	53	–	–
COc1c(OC(C)=O)ccc(/C=C/c2ccc3cccc(OC)c3n2)c1[N+](=O)[O-]	–	–	–	–	–	–	·	·	·	·	·
COc1ccccc1C1(O)CC2CCC(C1)N2S(=O)(=O)c1ccc(C(C)=O)cc1 (centres undefined)	–	–	59	–	–	–	–	–	–	–	–
CCc1ccc(-c2nc(CCl)cs2)cc1	56.1	–	64.1	73.7	–	–	–	84.4	96.1	68.6	–
CSc1nc2sc3c(c2c(=O)n1C)CCC(C)C3 (centres undefined)	–	–	50.1	62.8	–	–	–	–	–	–	–
SMILES	SENP8 block-1	UBC13 polyUb	SENP7 block	SENP6 block	SENP8 block-2	Apaf-1 inh	SENP8 confirm	SENP6 conf	SENP7 confirm	Casp3 select	SENP luc ctr
CCCCN1C(=O)Cc2c1nc(N)c1c(N)nc(N(CCC)CCC)c(C#N)c21	·	·	·	·	–	·	·	·	·	·	·
COC(=O)c1nn(-c2ccc(-c3ccccc3)cc2)cc1O	93.4	–	96.5	97.0	–	–	92.4	97.9	102.3	95.2	87.6
Cc1cc(C)c(NC(=O)Cn2c(=O)c3cccn3c3ccccc32)c(C)c1	–	–	–	–	–	–	·	·	·	·	·
COc1cc(OC)cc(C(=O)Nc2nc3ccc(S(C)(=O)=O)cc3s2)c1	90.8	–	98.0	85.5	–	–	93.4	95.9	100.9	95.7	92.0
c1ccc2c(c1)nc1n2CCC1	·	·	·	·	–	·	·	·	·	·	·
Cc1cccc(Sc2nc(-c3ccccc3)ncc2C(=O)O)c1	–	–	–	–	–	–	·	·	·	·	·
O=C1CC(c2ccccc2)=NN1c1ccccc1	·	·	·	·	–	·	·	·	·	·	·
COc1ccccc1NC(=O)Nc1nc(C(N)C(C)C)cs1 (centres undefined)	·	·	·	·	–	·	·	·	·	·	·
Cc1cc(=O)cc(C)n1-c1ccc(F)cc1F	–	–	–	–	–	–	·	·	·	·	·
c1ccc2oc(-c3ccc4nc[nH]c4c3)nc2c1	–	–	59.7	–	–	–	52.5	50.3	73.6	56.9	–
O=C1c2cccnc2C(=O)N1Cc1ccc(F)cc1S(=O)(=O)NCc1ccco1	–	–	–	–	–	–	·	·	·	·	·
CCOC(=O)c1cccc(NC(=O)c2ccccc2C)c1	–	–	–	–	–	–	·	·	·	·	·
Cc1cc(NCCCn2ccnc2)n2nc(C)c(-c3ccccc3)c2n1	–	–	–	–	–	–	·	·	·	·	·
Nc1[nH]nc2c1NN(c1ccc(Cl)cc1Cl)N2	–	–	–	65.0	–	–	–	–	–	–	–
CN(C)c1ccc(NC(=O)Nc2cccc(Cl)c2)cc1	80	–	88	89	–	–	76	85	99	82	66
COc1ccc(S(=O)(=O)NCc2ccc(C(=O)N3CCc4ccccc4C3)cc2)cc1	–	–	–	–	–	–	·	·	·	·	·
O=C(COC(=O)c1cccs1)c1ccc2c(c1)OCCO2	79.9	–	–	94.9	–	–	98.6	99.4	102.5	96.9	97.0
